ChEMBL document CHEMBL4613270, “Structure-Activity Relationship Study Enables the Discovery of a Novel Berberine Analogue as the RXRα Activator to Inhibit Colon Cancer” (J Med Chem, 2020)
Active and inactive are the calls of the source. The rule behind the calls is not given here.

What was measured:
[1] = target: T1, Retinoic acid receptor RXR-alpha (Homo sapiens) (UniProt P19793); experiment: In-vivo activation of RXRalpha in BALB/c mouse xenografted with human KM12C cells assessed as increase in p21 (WAF1/CIP1) mRNA expression at 100 mg/kg, ig dosed daily for 15 days by real-time PCR analysis; type: functional, organism-based
T1 sequence (whole entry): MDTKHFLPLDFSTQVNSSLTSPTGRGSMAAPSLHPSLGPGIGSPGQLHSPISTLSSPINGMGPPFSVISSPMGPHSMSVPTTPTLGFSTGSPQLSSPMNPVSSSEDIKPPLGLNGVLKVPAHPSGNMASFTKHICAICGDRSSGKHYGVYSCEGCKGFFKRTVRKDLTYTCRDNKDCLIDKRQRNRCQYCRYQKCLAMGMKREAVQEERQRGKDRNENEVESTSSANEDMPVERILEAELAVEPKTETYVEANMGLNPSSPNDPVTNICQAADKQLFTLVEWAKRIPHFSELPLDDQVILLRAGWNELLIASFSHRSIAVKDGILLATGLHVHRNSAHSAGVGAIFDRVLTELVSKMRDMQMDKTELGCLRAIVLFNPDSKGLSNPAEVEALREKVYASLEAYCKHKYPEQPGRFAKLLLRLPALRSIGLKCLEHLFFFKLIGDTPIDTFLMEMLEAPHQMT

[2] = target: T1, Retinoic acid receptor RXR-alpha (Homo sapiens); experiment: In-vivo activation of RXRalpha in BALB/c mouse xenografted with human KM12C cells assessed as induction of beta-catenin protein degradation at 100 mg/kg, ig dosed daily for 15 days by Western blot analysis; type: functional, organism-based
[3] = target: T1, Retinoic acid receptor RXR-alpha (Homo sapiens); experiment: Activation of RXRalpha in human KM12C cells assessed as reduction in Cdc2 mRNA expression at 25 to 50 uM incubated for 15 hrs by real-time PCR analysis; type: cell-based
[4] = target: T1, Retinoic acid receptor RXR-alpha (Homo sapiens); experiment: Activation of RXRalpha (unknown origin) expressed in human HCT116 cells co-expressing beta-catenin assessed as induction of RXRalpha interaction with beta-catenin at 30 to 60 uM incubated for 15 hrs by mammalian two-hybrid assay; type: cell-based; details: HCT-116
In short: (§1)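 Mammalian two-hybrid: cells co-transfected by lipofection with pBIND-β-catenin/S33Y plus pACT-RXRα (RXRα–β-catenin) or pACT-c-Cbl (β-catenin–c-Cbl); 20 h after transfection, compound added for 15 h; cells lysed in passive lysis buffer, 4 °C, 1 h; firefly and Renilla luciferase read by dual-luciferase kit.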

[5] = target: T1, Retinoic acid receptor RXR-alpha (Homo sapiens); experiment: Induction of conformational changes in His-tagged RXRalpha LBD (unknown origin) expressed in Escherichia coli strain BL21 (DE3) at 5 uM by circular dichroism spectroscopic assay
In short: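 His-RXRα-LBD expressed in E. coli BL21(DE3) (0.1 mM IPTG, 16 °C, 16 h), Ni-NTA purified, diluted to 1 µM in 0.01 M phosphate buffer; compound 5 µM (0.01% DMSO). CD spectra recorded 180-260 nm at 25 °C, 0.1 cm path, 1 nm bandwidth, 20 nm/min, 5 min after compound addition.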

[6] = target: T1, Retinoic acid receptor RXR-alpha (Homo sapiens); experiment: In-vivo activation of RXRalpha in BALB/c mouse xenografted with human KM12C cells assessed as effect on Ki67 protein expression at 100 mg/kg, ig dosed daily for 15 days by immunohistochemistry analysis; type: functional, organism-based
[7] = target: T1, Retinoic acid receptor RXR-alpha (Homo sapiens); experiment: In-vivo activation of RXRalpha in BALB/c mouse xenografted with human KM12C cells assessed as reduction in c-Myc protein expression at 100 mg/kg, ig dosed daily for 15 days by Western blot analysis; type: functional, organism-based
In short: (§2)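 KM12C cells (1×10^6 per mouse in 100 μL HBSS) injected subcutaneously into both flanks of nude mice; after seven days, randomized to three groups, dosed intragastrically once daily for 15 days with vehicle (CMC-Na) or 100 mg/kg compound; mice euthanized and tumors removed for analysis.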

[8] = Toxicity in BALB/c mouse xenografted with human KM12C cells assessed as effect on biochemical parameter by measuring AST level at 100 mg/kg, ig dosed daily for 15 days by automatic chemistry analyzer based analysis (reference value: 157.15 +/- 8.41 U/L); type: organism-based; details: in vivo, po, 360 h
[9] = target: T1, Retinoic acid receptor RXR-alpha (Homo sapiens); experiment: Activation of RXRalpha in human SW620 cells assessed as induction of beta-catenin protein degradation at 40 to 80 uM incubated for 15 hrs by Western blot analysis; type: cell-based; details: SW-620
[10] = target: T1, Retinoic acid receptor RXR-alpha (Homo sapiens); experiment: Activation of RXRalpha in human SW620 cells assessed as inhibition of Wnt/beta-catenin-dependent transcriptional activity at 40 to 80 uM incubated for 15 hrs by TOP/FOP luciferase assay; type: cell-based; details: SW-620
In short: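 TOP/FOP reporter: cells co-transfected by lipofection with pRL-TK plus TOPflash or FOPflash; compound added 20 h after transfection for 15 h; passive lysis at 4 °C, 1 h; firefly and Renilla luciferase measured by dual-luciferase assay.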

[11] = target: T1, Retinoic acid receptor RXR-alpha (Homo sapiens); experiment: Activation of RXRalpha in human KM12C cells assessed as induction of beta-catenin protein degradation at 25 to 50 uM incubated for 15 hrs by Western blot analysis; type: cell-based
[12] = target: T1, Retinoic acid receptor RXR-alpha (Homo sapiens); experiment: Activation of RXRalpha in human KM12C cells assessed as […] crease in p21 (WAF1/CIP1) mRNA expression at 25 to 50 uM incubated for 15 hrs by real-time PCR analysis; type: cell-based
[13] = target: T1, Retinoic acid receptor RXR-alpha (Homo sapiens); experiment: In-vivo activation of RXRalpha in BALB/c mouse xenografted with human KM12C cells assessed as increase in p21 (WAF1/CIP) protein expression at 100 mg/kg, ig dosed daily for 15 days by Western blot analysis; type: functional, organism-based
[14] = target: T1, Retinoic acid receptor RXR-alpha (Homo sapiens); experiment: Activation of RXRalpha in human KM12C cells assessed as reduction in c-Myc mRNA expression at 25 to 50 uM incubated for 15 hrs by real-time PCR analysis; type: cell-based
[15] = target: T1, Retinoic acid receptor RXR-alpha (Homo sapiens); experiment: In-vivo activation of RXRalpha in BALB/c mouse xenografted with human KM12C cells assessed as reduction in c-Myc mRNA expression at 100 mg/kg, ig dosed daily for 15 days by real-time PCR analysis; type: functional, organism-based; in short: as §2
[16] = target: T1, Retinoic acid receptor RXR-alpha (Homo sapiens); experiment: Activation of RXRalpha in human HCT116 cells assessed as reduction in c-Myc protein expression at 30 to 60 uM incubated for 15 hrs by Western blot analysis; type: cell-based; details: HCT-116
[17] = target: T1, Retinoic acid receptor RXR-alpha (Homo sapiens); experiment: Activation of RXRalpha (unknown origin) expressed in human HCT116 cells co-expressing beta-catenin and c-Cbl assessed as induction of beta-caten interaction with c-Cbl at 30 to 60 uM incubated for 15 hrs by mammalian two-hybrid assay; type: cell-based; details: HCT-116; in short: as §1
[18] = target: T1, Retinoic acid receptor RXR-alpha (Homo sapiens); experiment: In-vivo activation of RXRalpha in BALB/c mouse xenografted with human KM12C cells assessed as reduction in Cdc2 mRNA expression at 100 mg/kg, ig dosed daily for 15 days by real-time PCR analysis; type: functional, organism-based; in short: as §2
[19] = target: T1, Retinoic acid receptor RXR-alpha (Homo sapiens); experiment: Activation of RXRalpha in human HCT116 cells assessed as reduction in c-Myc mRNA expression at 30 to 60 uM incubated for 15 hrs by real-time PCR analysis; type: cell-based; details: HCT-116

SMILES | Activity [1] | Activity [2] | Activity [3] | Activity [4] | Activity [5] | Activity [6] | Activity [7] | Activity [8] [U/L] | Activity [9] | Activity [10] | Activity [11] | Activity [12] | Activity [13] | Activity [14] | Activity [15] | Activity [16] | Activity [17] | Activity [18] | Activity [19]
COc1ccc2c(c1)CC[n+]1cc3c(OC)cccc3cc1-2.[Cl-] | Active | Active | Active | Active | Active | Active | Active | 158.36 | Active | Active | Active | Active | Active | Active | Active | Active | Active | Active | Active
COc1ccc2cc3[n+](cc2c1OC)CCc1cc2c(cc1-3)OCO2.[Cl-] [BERBERINE CHLORIDE] | Active | Active | Active | Active | Active | Active | Active | 177.86 | Active | Active | Active | Active | Active | Active | Active | Active | Active | Active | Active
